According to the EternaBench riboswitch data:

Test system: MS2 coat protein
Assay: apparent Kd, MS2 coat protein; higher = weaker binding; RNA-MaP array; FMN 200 µM where present
In short: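 Designs were transcribed by stalled E. coli RNA polymerase on Illumina sequencing-chip clusters. They were titrated with SNAP-549-labelled MS2 coat protein from 0.7 or 1.5 nM, doubling to 3 µM, without and then with constant ligand. Buffer: 100 mM Tris-HCl pH 7.5, 80 mM KCl, 4 mM MgCl2, BSA, DTT, yeast tRNA, Tween-20. Green signal was normalised to red-channel RNA signal and control-cluster median Fmax. Apparent Kd is the median of filtered per-cluster binding-curve fits.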

[1] = designed as: OFF switch for flavin mononucleotide, no ligand
[2] = ligand present: flavin mononucleotide, designed as: OFF switch for flavin mononucleotide
[3] = designed as: ON switch for flavin mononucleotide, no ligand
[4] = ligand present: flavin mononucleotide, designed as: ON switch for flavin mononucleotide

| Sequence | apparent Kd [1] | apparent Kd [2] | apparent Kd [3] | apparent Kd [4] |
| --- | --- | --- | --- | --- |
| UGUCGGAGCAGAGGAUAUUACAUGAGGAUCACCCAUGUAUGAACCAAUAGCUGGAGACAGCAAUGUAAGAAGGCUGCUCCGACA | 0.0122 µM | 0.171 µM | – | – |
| CUGCUCCGUGUAGGAUAUGCAUACUCCCACUAUGCAGAAGGACAUGAGGAUCACCCAUGUAUGUUAUUAUCACGUGUAGCGUAC | 0.0287 µM | 0.0729 µM | – | – |
| GGAUGCCGCUCAGGAUAUGUGGGUUGUCUAGUAUCUAGAUUCCACAUGAGGAUCACCCAUGUAACACAGAAGGGAGAUGGUGAU | – | – | 0.526 µM | 0.0232 µM |
| CGUAGGAUCCAGAAGGCAUGUACAUGAGGAUCACCCAUGUCGAAAGACAUGAGGAUAUGGAUCCUACGAAAAGUGCGAAAGCAC | – | – | 0.0564 µM | 0.00615 µM |
| CCAUGGUGGGCAGGAUAUCGUCCAGCUUGCGGACGAGAAGGGCCAGAACAUGAGGAUCACCCAUGUGAAAGGCGGGUUGUCCAA | 0.0216 µM | 0.103 µM | – | – |
| AGUGGUGAGCAAGGAUAUCGCCACUGCGUGACCUCACAACGGAUACAUGAGGAUCACCCAUGUGGCGAGAAGGUGCGGGAACGG | 0.0281 µM | 0.0369 µM | – | – |
| GGUACUCAAAGAGUACCAAUACGAACAUGAGGAUCACCCAUGUAGGAUAUGCUACUCAAAGAGUAGCAGAAGGACAUGUGUCUA | 0.0296 µM | 0.16 µM | – | – |
| UGGUACAUGGGAGGAUAUCGUGUAGACACAUGAGGAUCACCCAUGUCGAUGGAGACAUCGGAGAUCGAGAAGGCCCAUGUACCU | – | – | 0.0846 µM | 0.00881 µM |
| CCGUGAGCAGGAUAUACAUGAGGAUCACCCAUGUCCGAUCCAAACAUGGGAAAAGAAGGUAGAAGGGUUUGAGG | 0.0285 µM | 0.0361 µM | – | – |
| CGCAAGUAUACAUGAGGAUCACCCAUGUAAGAUAGGGUAAUCAGAAGGUACAAUUAGAGAUAGAGUAAGGAUAUGAAAUUUGCG | – | – | 0.358 µM | 0.0945 µM |
| UUGUUGUAUGUAGGAUAUGCAUGUUAUUAUUAUGCAGAAGGACAUGAGGAUCACCCAUGUGUAUUAUUAUUAUAUAUUAUAUAU | 0.0209 µM | 0.0233 µM | – | – |
| AAACACGGCGAACCGGCGUUCGUACAUGAGGAUCACCCAUGUCAGGAUAUCUCGAUCUUUGAAUGAGAGAAGGGACAGGAUCCU | 0.7 µM | 0.375 µM | – | – |
| AGUAAGAUGCAGAAGGUGUCAGCGAGAGCUGCACAUGAGGAUCACCCAUGUUGUCGGUGACGACGCAAGGAUAUGCAUCUUACA | – | – | 0.0892 µM | 0.0158 µM |
| AUAAUGCGAGGAUAUACAUGAGGAUCACCCAUGUAAUUCAAUCGGAGAGCCACAUUACGUAGAAGGUGCAUUAA | 0.017 µM | 0.023 µM | – | – |
| CUGAUGUUAGGAUAUCAGGCGCCCGCCACUGGCAAAGCGCAUGAGAAGGGACAUGAGGAUCACCCAUGUAGUAA | 0.0282 µM | 0.0476 µM | – | – |
| UAGAAAGAUUAAUAUGAUUACAUGAGGAUCACCCAUGUAUAAUAGGAUAUCGACGUCAAUGACGUCGAGAAGGAUUAUACAUAA | 0.0536 µM | 0.0712 µM | – | – |
| UGGUACUAGGGAGGAUAUGGGAAGAUACAUGAGGAUCACCCAUGUUUAAGAAUGCCGAGAGGCAACUAGAAGGCCCUAGUACAU | – | – | 0.537 µM | 0.0187 µM |
| UCCUCGAUGUAGAAGGCCGCGUCCGGCUCACGCGGAGGAUAUACAUGAGGAUCACCCAUGUGUCUGUGCCUUAUAUGGUACGGA | 0.111 µM | 0.0105 µM | – | – |
| AUACCACGAGGAUAUCGUCUAUUUUACAUGAGGAUCACCCAUGUUAUCUUUGUUUUGUUUCGAGAAGGCGUGUUUU | 0.0251 µM | 0.0171 µM | – | – |
| UGCUACAUGAGGAUCACCCAUGUAAUGUGGGAAUCGUUAGGACAGGAUAUGAUUGUAUUGUUUUUUCAGAAGGGUCAUUACUUU | 0.302 µM | 0.303 µM | – | – |
| CCUCCCUGAGGAUAUCCAUCCUCAUACAUGAGGAUCACCCAUGUUCAUCCGUGGCUACCCGGAGAAGGCAGCUCUG | 0.321 µM | 0.29 µM | – | – |
| GACAUGGUCUAGAAGGCCUAUCUAUUUAAGUACGAUUUAGAACAGCAUAGGAGGAUAUGGCUAACAUGAGGAUCACCCAUGUUC | – | – | 0.049 µM | 0.0233 µM |
| UUGAAUUAUAAGGAUAUGGGAGUCGAUAGACACCCAGAAGGUAUAACAUGAGGAUCACCCAUGUGUCCUAUCUU | 0.0222 µM | 0.0234 µM | – | – |
| CAGUGCUGUUGAGAGGAUAUGCGGCGACGGACAUGAGGAUCACCCAUGUUAGCGACAGCGUUGCGGCAGAAGGCUCUGCCCACUG | – | – | 0.0112 µM | 0.0104 µM |

| Sequence | apparent Kd [1] | apparent Kd [2] | apparent Kd [3] | apparent Kd [4] |
| --- | --- | --- | --- | --- |
| GGUUAGGACAGAGGAUAUACGUGCUAGAGAUACUAGCAAAAUUUCCUCACAUGAGGAUCACCCAUGUAGAAGGCUGUCCUAUCG | 0.0164 µM | 0.434 µM | – | – |
| UACCACGACAACGCGGUAUCACAUGAGGAUCACCCAUGUUCACAGGAUAUGCGAUAGCCAACGAAGCAGAAGGGUGAUUACUUA | – | – | 0.0702 µM | 0.158 µM |
| AUAGGGCUACACUGAAAGACACAUGAGGAUCACCCAUGUGAGAGAAGGGCUUCUGGAGGGCUGAGGUAGGAUAUUUCACCUGGG | 0.0186 µM | 0.0226 µM | – | – |
| UGCCGUAGAGGAUAUACAUUGAAUUUGAUUCAUGUAAAACUACAUGAGGAUCACCCAUGUAGAAGGCUAUGGCU | 0.0179 µM | 0.0344 µM | – | – |
| CCUUUGAAGAUCCUAAAUUUCGACAUGAGGAUCACCCAUGUGCAGGAUAUCGUGCCAGUGAUGUACGAGAAGGGCAGACUCUGC | 0.0543 µM | 0.058 µM | – | – |
| GCGAUUUUGUAGAAGGUACGUGAUUAGACAAAGUAAGGAUAUACUGACAUGAGGAUCACCCAUGUAUUAAUAGUUAACAGUCGC | – | – | 0.0254 µM | 0.0149 µM |
| AAGAGAAAAGCAGGAUAUCUAUUGGCUCCUUAACAUGAGGAUCACCCAUGUAGAGAAGGGCUAAGACCGACUCUUCGGAGUUGA | 0.00707 µM | 0.0206 µM | – | – |
| GUUGCGUUUGUGAGGAUAUGCUGGUCCUUGGUUCGGCAGAAGGCACAUGAGGAUCACCCAUGUGGUGUCGUUCC | 0.0142 µM | 0.0224 µM | – | – |
| GCACAUGAGGAUCACCCAUGUCGGGAGGAUAUCUAGGCUGGGCGAUGCUAGGGCGGCCUCUGCUUAGAGAAGGCCCAUAAAAUC | – | – | 0.197 µM | 0.0334 µM |
| AGCACGAAAGUGCAACGAUGUACGAGAAGGACAUGAGGAUCACCCAUGUCGCUGUAACAGCACAUGUAGGAUAUCGUACAUCGA | 0.0129 µM | 0.0152 µM | – | – |
| GAUUGACAUGAGGAUCACCCAUGUGAGGAUAUCGGCCGGACCUUGUUAGCUUCCAUCGCGAGAAGGCACAUAGG | 0.0281 µM | 0.0371 µM | – | – |
| GGUAGAAACAUUAACAUGAGGAUCACCCAUGUCAAAAGAAAUGAGGAUAUCGUCUACAAUGUAUAUGAGAAGGCAUGGUCUGCC | – | – | 0.0203 µM | 0.0146 µM |
| AAGAACUGAGGAUAUGCAAAAGGGAAAGCUGAUCCUCAUCUACAUGAGGAUCACCCAUGUAGAAGGCGGGAAAU | 0.0494 µM | 0.0505 µM | – | – |
| CGUAGUUGGUAAGGAUAUCCUACACUAUUCUGACCCGUGCAAGCUACAUGAGGAUCACCCAUGUGGGAGAAGGUGCGUCAACGU | 0.0108 µM | 0.0109 µM | – | – |
| AGCUAGUCAGGAUAUACAAACAUGUCAAAAGACGUGAAGGGACAUGAGGAUCACCCAUGUAGAAGGGACUAGCA | 0.0662 µM | 0.379 µM | – | – |
| GUGGUCAGACAUGAGGAUCACCCAUGUGGAAUAAAUAACGGACAGGAUAUCGAAUAUAGGAUAUACGAGAAGGGUUGAUUGGUG | – | – | 0.0837 µM | 0.106 µM |
| UGCACGAGGCAAGGAUAUGCUGACAUGAGGAUCACCCAUGUGAGCAUGGGUCUGGUACGGGAUCAGCAGAAGGUGCACCGAGGU | 0.0368 µM | 0.0274 µM | – | – |
| UUGUACGUCGUAGGAUAUGUAGGAUAUUCCUACAUGAGGAUCACCCAUGUUGACAUGGAAGAAGGACAGAAGGACGAUGUCCAU | – | – | 0.429 µM | 0.00783 µM |
| GAGCGAAAGCUCAAUGUCGAUAGCAGAAGGACAUGAAAAUACAUGAAAACAUGAGGAUCACCCAUGUAGGAUAUGCUAUCGACU | 0.00875 µM | 0.0894 µM | – | – |
| GCCAGGAUGUAAGGAUAUGCUGAGGAAUACUCAGCAGAAGGUACAUGAGGAUCACCCAUGUAAUCCAAUAAUAAAUAACCUGGC | 0.0113 µM | 0.0234 µM | – | – |
| GGAUGACAAAGUCAUCCUAUUCGAACAUGAGGAUCACCCAUGUAGGAUAUGCUACACAAAGUGUAGCAGAAGGACAUGUGCUUU | 0.0338 µM | 0.171 µM | – | – |
| UGAACUUCAGAGAAGGUCGAACGGCAACGGUUCGAAGGAUAUCUGGAAACAUGAGGAUCACCCAUGUAACCGGGUGGAUGUCCU | 0.0589 µM | 0.291 µM | – | – |
| GGGUACAUCGGAGGAUAUCAUGUAAAUACAUGAGGAUCACCCAUGUCGAUGGAGACAUCGGAGAUAGAGAAGGCCGAUGUACCG | – | – | 0.476 µM | 0.011 µM |
